Values joined by “and” are separate entries in the source; they are usually repeats but may differ in a detail not shown here. Equal values may be shown once. Active and inactive are the calls of the source.
Assays:
[1] = target: Histone deacetylase 11 (Homo sapiens, UniProt Q96DB2); assay: Inhibition of full length recombinant human HDAC11 expressed in baculovirus expression system using fluorogenic substrate by fluorescence assay
Method in brief: (§1)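 Outsourced HDAC isozyme panel run under proprietary protocols. Each compound was tested at 10 μM and 5 μM, using Class 2a HDAC substrate at 2 μM, with fluorescence read-out. […] IC50 range was bracketed from % inhibition at the two concentrations.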

[2] = Antiproliferative activity against human PBMC assessed as reduction in cell viability after 70 hrs by Quanti-blue assay; assay type: cell-based
Method in brief: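 QB fluorescence viability assay; hPBMCs purified by density centrifugation from purchased human blood, stored frozen, resuspended in RPMI-1640 with 10% heat-inactivated FBS, HEPES, pyruvate, non-essential amino acids and BME; seeded at 10^6 cells/mL. Compounds at 50 μM, 70 h plus 2 h with detection reagent; λex 530/λem 590 nm. Three independent repeats.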

[3] = test system: MDA-MB-231; assay: Antiproliferative activity against human MDA-MB-231 cells assessed as reduction in cell viability after 72 hrs by MTS-PMS assay; assay type: functional; conditions: MDA-MB-231, 72 h
Method in brief: (§2)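 MTS-PMS viability test. Cells were seeded at 3,000/well and left 24 h at 37 °C, 5% CO2, then exposed to compound for 72 h. Screening was at 50 μM for HCT116 and MCF-7 and […], with final DMSO ≤1%. MTS:PMS was mixed 20:1, added for 3 h, and absorbance read at 490 nm. At least two independent runs were done, each in triplicate.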

[4] = target: Histone deacetylase 1 (Homo sapiens, UniProt Q13547); assay: Inhibition of recombinant full length C-terminal FLAG-tagged/C-terminal His-tagged human HDAC1 using fluorogenic substrate by fluorescence assay
Histone deacetylase 1, sequence (Q13547 whole entry): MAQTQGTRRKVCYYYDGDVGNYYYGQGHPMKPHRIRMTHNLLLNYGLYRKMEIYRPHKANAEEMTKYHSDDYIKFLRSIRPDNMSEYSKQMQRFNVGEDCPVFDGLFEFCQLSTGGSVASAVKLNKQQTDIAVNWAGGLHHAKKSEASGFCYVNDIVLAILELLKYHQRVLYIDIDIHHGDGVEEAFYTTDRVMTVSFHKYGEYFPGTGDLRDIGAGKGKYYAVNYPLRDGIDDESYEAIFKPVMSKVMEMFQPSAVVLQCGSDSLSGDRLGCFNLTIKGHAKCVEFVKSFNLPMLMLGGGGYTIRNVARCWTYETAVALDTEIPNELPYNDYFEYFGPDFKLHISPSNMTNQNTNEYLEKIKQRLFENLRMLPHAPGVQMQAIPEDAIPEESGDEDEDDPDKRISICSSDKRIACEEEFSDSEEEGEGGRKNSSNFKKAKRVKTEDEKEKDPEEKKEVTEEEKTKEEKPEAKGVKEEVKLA
Method in brief: (§3)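 Outsourced HDAC isozyme panel run under proprietary protocols. Each compound was tested at 10 μM and 5 μM, using HDAC substrate 3 at 10 μM, with fluorescence read-out. […] IC50 range was bracketed from % inhibition at the two concentrations.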

[5] = target: Histone deacetylase 5 (Homo sapiens, UniProt Q9UQL6); assay: Inhibition of recombinant C-terminal His-tagged human HDAC5 catalytic domain (656 to 1122 residues) expressed in baculovirus expression system using fluorogenic substrate by fluorescence assay; method in brief: as §1
[6] = target: Protein deacetylase HDAC6 (Homo sapiens, UniProt Q9UBN7); assay: Inhibition of recombinant full length N-terminal GST-tagged human HDAC6 expressed in baculovirus expression system using fluorogenic substrate by fluorescence assay; method in brief: as §3
Protein deacetylase HDAC6, sequence (Q9UBN7 whole entry): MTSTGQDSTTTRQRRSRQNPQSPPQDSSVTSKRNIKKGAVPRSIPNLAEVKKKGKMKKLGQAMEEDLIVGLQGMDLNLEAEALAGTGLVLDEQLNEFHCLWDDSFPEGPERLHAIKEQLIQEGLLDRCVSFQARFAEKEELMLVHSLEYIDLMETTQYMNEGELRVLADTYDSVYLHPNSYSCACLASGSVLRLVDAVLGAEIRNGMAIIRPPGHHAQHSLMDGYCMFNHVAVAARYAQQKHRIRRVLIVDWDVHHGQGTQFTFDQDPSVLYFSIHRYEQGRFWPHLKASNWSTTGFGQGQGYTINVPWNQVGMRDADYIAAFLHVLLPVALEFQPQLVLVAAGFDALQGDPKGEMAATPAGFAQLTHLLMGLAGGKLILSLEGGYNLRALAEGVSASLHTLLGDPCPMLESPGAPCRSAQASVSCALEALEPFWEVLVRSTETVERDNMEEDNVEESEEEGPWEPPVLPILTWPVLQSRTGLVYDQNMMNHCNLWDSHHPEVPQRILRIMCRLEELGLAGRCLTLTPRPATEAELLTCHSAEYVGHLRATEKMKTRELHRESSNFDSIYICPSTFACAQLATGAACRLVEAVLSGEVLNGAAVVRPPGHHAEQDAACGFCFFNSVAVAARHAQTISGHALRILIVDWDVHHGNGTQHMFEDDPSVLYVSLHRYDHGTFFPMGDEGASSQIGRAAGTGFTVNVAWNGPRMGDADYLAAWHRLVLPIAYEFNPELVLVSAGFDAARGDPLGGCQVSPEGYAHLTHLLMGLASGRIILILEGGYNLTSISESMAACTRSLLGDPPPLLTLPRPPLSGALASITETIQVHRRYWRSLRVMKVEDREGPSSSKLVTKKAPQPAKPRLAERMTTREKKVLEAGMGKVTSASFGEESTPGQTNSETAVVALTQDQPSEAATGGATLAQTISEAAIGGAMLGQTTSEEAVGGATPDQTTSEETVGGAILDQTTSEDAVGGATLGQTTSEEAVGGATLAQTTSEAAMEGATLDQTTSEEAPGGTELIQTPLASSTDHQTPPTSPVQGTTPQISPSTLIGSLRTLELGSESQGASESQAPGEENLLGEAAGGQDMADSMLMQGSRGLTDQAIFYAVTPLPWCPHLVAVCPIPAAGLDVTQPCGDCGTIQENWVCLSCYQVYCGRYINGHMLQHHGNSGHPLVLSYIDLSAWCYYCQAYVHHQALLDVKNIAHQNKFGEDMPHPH

[7] = Immunomodulatory activity in human TALL-104 cells assessed as effect on degranulation by measuring augmentation of CD3-stimulated anti-LAMP fluorescence at 100 uM preincubated for 30 mins followed by anti-LAMP addition and incubated for 50 mins in the dark by flow cytometric analysis relative to control; assay type: functional
[8] = target: Histone deacetylase 4 (Homo sapiens, UniProt P56524); assay: Inhibition of recombinant C-terminal His-tagged/N-terminal GST-tagged human HDAC4 (627 to 1084 residues) expressed in baculovirus expression system using fluorogenic substrate by fluorescence assay; method in brief: as §1
[9] = target: T1, Histone deacetylase 2 (Homo sapiens, UniProt Q92769); assay: Inhibition of recombinant full length C-terminal His-tagged human HDAC2 expressed in baculovirus expression system using fluorogenic substrate by fluorescence assay
T1 sequence (Q92769 whole entry, the tested form may be a part): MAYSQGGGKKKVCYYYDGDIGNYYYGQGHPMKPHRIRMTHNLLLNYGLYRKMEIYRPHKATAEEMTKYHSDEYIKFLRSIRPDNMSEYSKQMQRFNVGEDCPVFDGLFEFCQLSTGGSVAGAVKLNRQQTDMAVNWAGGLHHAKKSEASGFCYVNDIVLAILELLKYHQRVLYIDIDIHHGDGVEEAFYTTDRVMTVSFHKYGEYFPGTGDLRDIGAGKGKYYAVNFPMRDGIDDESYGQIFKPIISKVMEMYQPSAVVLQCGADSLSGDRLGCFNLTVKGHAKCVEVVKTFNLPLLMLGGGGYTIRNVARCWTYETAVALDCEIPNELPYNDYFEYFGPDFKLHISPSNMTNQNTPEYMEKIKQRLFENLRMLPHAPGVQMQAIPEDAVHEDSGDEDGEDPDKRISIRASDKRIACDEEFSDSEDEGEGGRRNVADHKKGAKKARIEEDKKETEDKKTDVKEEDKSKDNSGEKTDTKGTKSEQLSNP

[10] = target: Histone deacetylase 9 (Homo sapiens, UniProt Q9UKV0); assay: Inhibition of recombinant C-terminal His-tagged human HDAC9 (604 to 1066 residues) expressed in baculovirus expression system using fluorogenic substrate by fluorescence assay; method in brief: as §1
[11] = test system: HuT78; assay: Antiproliferative activity against human HUT78 cells assessed as reduction in cell viability after 70 hrs by Quanti-blue assay; assay type: functional
Method in brief: (§4)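 Quanti-Blue viability kit. HuT-78 and Molt-4 cells were grown in RPMI-1640 and seeded at 10^5 cells/mL. Compounds were screened at 50 μM for 70 h, with detection reagent present for the final 2 h. Fluorescence was read at ex 530/em 590 nm. IC50 from dose-response came from linear regression. Three independent runs.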

[12] = target: T1, Histone deacetylase 2; assay: Inhibition of full length recombinant human HDAC2 expressed in baculovirus expression system using fluorogenic peptide RHKK(Ac) as substrate by fluorescence assay
[13] = target: Histone deacetylase 7 (Homo sapiens, UniProt Q8WUI4); assay: Inhibition of recombinant N-terminal GST-tagged human HDAC7 (518 to end residues) expressed in baculovirus expression system using fluorogenic substrate by fluorescence assay; method in brief: as §1
[14] = target: Histone deacetylase 8 (Homo sapiens, UniProt Q9BY41); assay: Inhibition of recombinant full length C-terminal His-tagged human HDAC8 expressed in baculovirus expression system using fluorogenic substrate by fluorescence assay; method in brief: as §1
Histone deacetylase 8, sequence (Q9BY41 whole entry): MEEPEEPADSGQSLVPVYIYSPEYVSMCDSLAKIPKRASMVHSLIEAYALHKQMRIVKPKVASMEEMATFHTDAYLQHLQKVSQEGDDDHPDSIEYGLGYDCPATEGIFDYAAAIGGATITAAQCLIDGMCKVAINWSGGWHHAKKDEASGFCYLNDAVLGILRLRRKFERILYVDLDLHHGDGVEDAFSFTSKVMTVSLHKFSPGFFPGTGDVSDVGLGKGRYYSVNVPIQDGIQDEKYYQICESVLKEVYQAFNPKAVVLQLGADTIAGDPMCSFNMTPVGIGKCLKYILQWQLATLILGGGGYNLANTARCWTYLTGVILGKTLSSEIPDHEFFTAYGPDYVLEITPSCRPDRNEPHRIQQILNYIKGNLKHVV

[15] = test system: MCF7; assay: Antiproliferative activity against human MCF7 cells assessed as reduction in cell viability after 72 hrs by MTS-PMS assay; conditions: MCF7, 72 h
[16] = test system: HCT-116; assay: Antiproliferative activity against human HCT116 cells assessed as reduction in cell viability after 72 hrs by MTS-PMS assay; assay type: functional; method in brief: as §2
[17] = target: Histone deacetylase 3/Nuclear receptor corepressor 2 (HDAC3/NCoR2) (Homo sapiens, UniProt O15379); assay: Inhibition of recombinant full length C-terminal His-tagged human HDAC3/GST-tagged human Ncor2 (395 to 489 residues) expressed in baculovirus expression system using fluorogenic substrate by fluorescence assay; method in brief: as §3
[18] = test system: MOLT-4; assay: Antiproliferative activity against human MOLT4 cells assessed as reduction in cell viability after 70 hrs by Quanti-blue assay; assay type: functional; method in brief: as §4
[19] = target: Polyamine deacetylase HDAC10 (Homo sapiens, UniProt Q969S8); assay: Inhibition of recombinant N-terminal FLAG-tagged human HDAC10 (2 to 631 residues) expressed in baculovirus expression system using fluorogenic substrate by fluorescence assay; method in brief: as §3
[20] = target: NAD-dependent protein deacetylase sirtuin-3, mitochondrial (Homo sapiens) (UniProt Q9NTG7); assay: Inhibition of SIRT3 (unknown origin) at 10 uM
[21] = target: T2, DNMT3B-DNMT3L complex (Homo sapiens) (UniProt Q9UBC3+Q9UJW3); assay: Inhibition of DNMT3B/3L (unknown origin) at 5 uM; assay type: protein-complex assay
T2 sequence (Q9UJW3 whole entry, looked up, other chains not shown): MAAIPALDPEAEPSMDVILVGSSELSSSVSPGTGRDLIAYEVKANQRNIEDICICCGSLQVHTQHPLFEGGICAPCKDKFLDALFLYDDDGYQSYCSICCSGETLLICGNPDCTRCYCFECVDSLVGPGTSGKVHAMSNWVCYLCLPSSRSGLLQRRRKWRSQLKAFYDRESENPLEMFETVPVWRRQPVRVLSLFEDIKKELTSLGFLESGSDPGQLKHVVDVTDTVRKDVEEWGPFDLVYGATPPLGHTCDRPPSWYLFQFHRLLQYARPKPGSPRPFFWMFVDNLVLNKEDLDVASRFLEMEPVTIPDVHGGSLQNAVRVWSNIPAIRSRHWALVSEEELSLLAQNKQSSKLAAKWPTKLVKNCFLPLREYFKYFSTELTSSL

[22] = target: T3, DNMT3A2/3L complex (Homo sapiens) (UniProt Q9Y6K1+Q9UJW3); assay: Inhibition of DNMT3A/3L (unknown origin) at 10 uM; assay type: protein-complex assay
T3 sequence (Q9UJW3 whole entry, looked up): as the sequence (Q9UJW3 whole entry, looked up, other chains not shown) above
T3 sequence (Q9Y6K1 whole entry, looked up): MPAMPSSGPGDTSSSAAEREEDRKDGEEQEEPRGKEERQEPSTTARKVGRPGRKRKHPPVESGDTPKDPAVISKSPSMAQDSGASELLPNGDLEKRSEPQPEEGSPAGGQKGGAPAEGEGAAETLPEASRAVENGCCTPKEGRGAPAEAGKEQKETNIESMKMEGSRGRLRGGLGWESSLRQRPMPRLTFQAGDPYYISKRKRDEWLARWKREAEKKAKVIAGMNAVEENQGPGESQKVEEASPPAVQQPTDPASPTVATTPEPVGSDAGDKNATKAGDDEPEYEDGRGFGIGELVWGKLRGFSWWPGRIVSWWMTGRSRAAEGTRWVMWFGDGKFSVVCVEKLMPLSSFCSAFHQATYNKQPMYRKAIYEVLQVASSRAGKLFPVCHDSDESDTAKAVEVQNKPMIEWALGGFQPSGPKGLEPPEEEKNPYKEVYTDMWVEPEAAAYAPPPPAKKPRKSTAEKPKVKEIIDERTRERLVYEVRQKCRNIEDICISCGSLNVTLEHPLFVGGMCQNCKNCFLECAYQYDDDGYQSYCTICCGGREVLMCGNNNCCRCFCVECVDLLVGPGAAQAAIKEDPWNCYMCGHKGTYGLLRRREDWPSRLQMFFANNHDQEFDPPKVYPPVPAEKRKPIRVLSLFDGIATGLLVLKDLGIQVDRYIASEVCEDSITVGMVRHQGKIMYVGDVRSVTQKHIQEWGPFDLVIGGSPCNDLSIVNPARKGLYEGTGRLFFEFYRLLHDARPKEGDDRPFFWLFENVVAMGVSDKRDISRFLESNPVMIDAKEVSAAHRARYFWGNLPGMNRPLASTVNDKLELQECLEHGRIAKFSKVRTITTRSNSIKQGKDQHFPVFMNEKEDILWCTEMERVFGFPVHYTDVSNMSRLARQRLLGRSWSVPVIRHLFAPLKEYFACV

[23] = target: DNA (cytosine-5)-methyltransferase 1 (Homo sapiens) (UniProt P26358); assay: Inhibition of DNMT1 (unknown origin) at 10 uM
[24] = target: T2, DNMT3B-DNMT3L complex (Homo sapiens); assay: Inhibition of DNMT3B/3L (unknown origin) at 10 uM; assay type: protein-complex assay
[25] = target: NAD-dependent protein deacetylase sirtuin-1 (Homo sapiens) (UniProt Q96EB6); assay: Inhibition of SIRT1 (unknown origin) at 5 uM
NAD-dependent protein deacetylase sirtuin-1 (Homo sapiens), sequence (Q96EB6 whole entry): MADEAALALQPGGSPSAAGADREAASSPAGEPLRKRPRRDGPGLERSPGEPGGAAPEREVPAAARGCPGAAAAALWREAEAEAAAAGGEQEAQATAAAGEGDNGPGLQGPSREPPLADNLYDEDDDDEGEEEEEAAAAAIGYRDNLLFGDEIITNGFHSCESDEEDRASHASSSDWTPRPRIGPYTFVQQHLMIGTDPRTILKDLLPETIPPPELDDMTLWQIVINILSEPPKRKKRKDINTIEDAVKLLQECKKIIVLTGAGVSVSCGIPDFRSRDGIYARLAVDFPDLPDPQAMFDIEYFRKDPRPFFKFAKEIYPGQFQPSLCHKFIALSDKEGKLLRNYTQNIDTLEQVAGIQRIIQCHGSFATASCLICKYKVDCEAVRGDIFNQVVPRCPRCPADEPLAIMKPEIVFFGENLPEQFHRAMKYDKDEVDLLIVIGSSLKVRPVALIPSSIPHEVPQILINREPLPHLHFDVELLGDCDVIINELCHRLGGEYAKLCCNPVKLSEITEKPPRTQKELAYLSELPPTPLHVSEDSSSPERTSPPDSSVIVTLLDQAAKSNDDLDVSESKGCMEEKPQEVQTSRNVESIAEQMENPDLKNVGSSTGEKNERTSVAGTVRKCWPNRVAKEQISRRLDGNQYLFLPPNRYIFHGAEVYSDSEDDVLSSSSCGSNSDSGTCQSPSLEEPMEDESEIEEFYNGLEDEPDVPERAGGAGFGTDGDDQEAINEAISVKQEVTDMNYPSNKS

[26] = target: NAD-dependent protein deacylase sirtuin-5, mitochondrial (Homo sapiens) (UniProt Q9NXA8); assay: Inhibition of SIRT5 (unknown origin) at 5 to 10 uM
[27] = target: NAD-dependent protein deacetylase sirtuin-2 (Homo sapiens) (UniProt Q8IXJ6); assay: Inhibition of SIRT2 (unknown origin) at 10 uM
[28] = target: T3, DNMT3A2/3L complex (Homo sapiens); assay: Inhibition of DNMT3A/3L (unknown origin) at 5 uM; assay type: protein-complex assay
[29] = target: DNA (cytosine-5)-methyltransferase 1 (Homo sapiens) (UniProt P26358); assay: Inhibition of DNMT1 (unknown origin) at 5 uM
[30] = target: NAD-dependent protein deacetylase sirtuin-2 (Homo sapiens) (UniProt Q8IXJ6); assay: Inhibition of SIRT2 (unknown origin) at 5 uM
[31] = target: NAD-dependent protein deacetylase sirtuin-3, mitochondrial (Homo sapiens) (UniProt Q9NTG7); assay: Inhibition of SIRT3 (unknown origin) at 5 uM
[32] = target: NAD-dependent protein deacetylase sirtuin-1 (Homo sapiens) (UniProt Q96EB6); assay: Inhibition of SIRT1 (unknown origin) at 10 uM

Histone deacetylase 11, sequence (Q96DB2 whole entry): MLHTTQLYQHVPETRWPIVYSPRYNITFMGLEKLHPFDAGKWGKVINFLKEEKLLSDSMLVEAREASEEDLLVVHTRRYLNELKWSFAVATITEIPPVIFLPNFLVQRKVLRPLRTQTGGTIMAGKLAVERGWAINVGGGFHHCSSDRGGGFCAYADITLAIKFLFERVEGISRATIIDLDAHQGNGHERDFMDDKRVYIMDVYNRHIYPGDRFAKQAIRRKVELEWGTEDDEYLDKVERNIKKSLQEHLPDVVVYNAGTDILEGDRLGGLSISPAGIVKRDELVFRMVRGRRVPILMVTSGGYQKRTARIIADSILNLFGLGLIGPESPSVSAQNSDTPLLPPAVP

O=C(CCCC(=O)NCCc1ccccc1)NO
> 50 µM: GI50 at 70 h [2] | GI50 [3] | GI50 ([11]; Homo sapiens, HuT78, 70 h) | GI50 [15] | GI50 ([16]; Homo sapiens, HCT-116, 72 h) | GI50 ([18]; Homo sapiens, MOLT-4, 70 h)
5 to 10 µM: IC50 [1] | IC50 [4] | IC50 [8] | IC50 [9] | IC50 [10] | IC50 [14] | IC50 [17] | IC50 [19]
> 10 µM: IC50 [5] | IC50 [13]
113%: Activity [7]
< 5 µM: IC50 [6]
> 1 µM: IC50 [12]

CCOC(=O)NCCCC(=O)NCCc1ccccc1
36 µM: GI50 [11]
> 50 µM and 17.2 µM: GI50 [16]
> 50 µM: GI50 at 70 h [2] | GI50 [3] | GI50 ([11]; Homo sapiens, HuT78, 70 h) | GI50 [15]
5 to 10 µM: IC50 [1] | IC50 [4] | IC50 [5] | IC50 [6] | IC50 [8] | IC50 [9] | IC50 [10] | IC50 [13] | IC50 [14] | IC50 [17] | IC50 [19]
inactive: inhibition [20] | inhibition [21] | inhibition [22] | inhibition [23] | inhibition [24] | inhibition [25] | inhibition [26] | inhibition [27] | inhibition [28] | inhibition [29] | inhibition [30] | inhibition [31] | inhibition [32]
> 50 µM and 7.8 µM: GI50 [18]
> 1 µM: IC50 [12]
77%: Activity [7]

O=C(CCCNC(=O)OCc1ccccc1)NCCc1ccccc1
> 50 µM: GI50 at 70 h [2] | GI50 [3] | GI50 ([11]; Homo sapiens, HuT78, 70 h) | GI50 [15] | GI50 ([16]; Homo sapiens, HCT-116, 72 h) | GI50 ([18]; Homo sapiens, MOLT-4, 70 h)
79%: Activity [7]
> 1 µM: IC50 [12]

CCOC(=O)NCCCC(=O)Nc1ccc(CO[Si](C)(C)C(C)(C)C)cc1
> 50 µM: GI50 at 70 h [2] | GI50 [3] | GI50 ([11]; Homo sapiens, HuT78, 70 h) | GI50 ([16]; Homo sapiens, HCT-116, 72 h) | GI50 ([18]; Homo sapiens, MOLT-4, 70 h)
23.7 µM: GI50 [15]
126%: Activity [7]
> 1 µM: IC50 [12]

O=C(CCCNC(=O)c1ccccc1)NCCc1ccccc1
85%: Activity [7]
> 1 µM: IC50 [12]
> 50 µM: GI50 at 70 h [2] | GI50 [3] | GI50 ([11]; Homo sapiens, HuT78, 70 h) | GI50 [15] | GI50 ([16]; Homo sapiens, HCT-116, 72 h) | GI50 ([18]; Homo sapiens, MOLT-4, 70 h)

CCOC(=O)NCCCC(=O)NCCNC(=O)OC(C)(C)C
> 50 µM: GI50 at 70 h [2] | GI50 [3] | GI50 ([11]; Homo sapiens, HuT78, 70 h) | GI50 [15] | GI50 ([16]; Homo sapiens, HCT-116, 72 h) | GI50 ([18]; Homo sapiens, MOLT-4, 70 h)
95%: Activity [7]
> 1 µM: IC50 [12]

CCCC(=O)NCCCC(=O)NCCc1ccccc1
> 50 µM: GI50 at 70 h [2] | GI50 [3] | GI50 ([11]; Homo sapiens, HuT78, 70 h) | GI50 [15] | GI50 ([16]; Homo sapiens, HCT-116, 72 h) | GI50 ([18]; Homo sapiens, MOLT-4, 70 h)
101%: Activity [7]
> 1 µM: IC50 [12]

CC(C)(C)CC(=O)NCCCC(=O)NCCc1ccccc1
> 1 µM: IC50 [12]
> 50 µM: GI50 at 70 h [2] | GI50 [3] | GI50 ([11]; Homo sapiens, HuT78, 70 h) | GI50 [15] | GI50 ([16]; Homo sapiens, HCT-116, 72 h) | GI50 ([18]; Homo sapiens, MOLT-4, 70 h)
73%: Activity [7]

CC(=O)NCCCC(=O)NCCc1ccccc1
> 1 µM: IC50 [12]
83%: Activity [7]
> 50 µM: GI50 at 70 h [2] | GI50 [3] | GI50 ([11]; Homo sapiens, HuT78, 70 h) | GI50 [15] | GI50 ([16]; Homo sapiens, HCT-116, 72 h) | GI50 ([18]; Homo sapiens, MOLT-4, 70 h)

— ChEMBL document CHEMBL4428107 (Bioorg Med Chem, 2016)
